This is an account of results in ChEMBL document CHEMBL4673305, “Azodyrecins A-C: Azoxides from a Soil-Derived Streptomyces Species” (J Nat Prod, 2020).

A short description of series [1]: Toxicity in Artemia salina assessed as mortality at 10 ug/ml after 24 hrs by Meyer method. The conditions noted are these: at 10 µg/mL. The essentials:
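Brine shrimp test after Meyer, modified. Artemia salina eggs were hatched in artificial seawater. Tubes held 30–40 nauplii in 4.95 mL seawater, plus 50 µL DMSO solution of compound (final 10 µg/mL). Elaiophylin was the positive control and DMSO alone the negative control. Mortality was scored after 24 h.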

A further series deals with HL-60. The series is described as follows: Cytotoxicity against human HL-60 cells assessed as reduction in cell viability after 48 hrs by AlamarBlue assay. It is filed as functional, cell-based. The essentials: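 HL-60 cells grown at 37 °C, 5% CO2, seeded at 2 x 10⁵ cells/mL. Compound in DMSO was dispensed acoustically at 10 concentrations (top 10 µM, 1:2 dilutions). After 48 h, AlamarBlue was added for a further 5 h and fluorescence read (ex 544/em 590 nm). DMSO-only wells served as maximal growth; medium-only wells gave background correction.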
(Alamar Blue is a resazurin reagent that responds to reducing activity.)

In the next series the test system is Candida albicans. Nature of the series: Antifungal activity against Candida albicans IBT 654.38 assessed as reduction in microbial growth after 16 to 24 hrs by agar well diffusion assay. The format is functional, organism-based. The conditions noted are these: time 16-24 hrs, in the assay text read “paper disk diffusion assay” for “agar well diffusion assay”. In short, it runs like this: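 Disk diffusion: a glucose–peptone agar base layer (pH 4.8) was inoculated with the yeast. 6 mm paper disks carried 80 µg compound applied in CH2Cl2 and were dried under sterile conditions before placing. Incubated 28 °C for 16–24 h; inhibition zone diameter measured.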
In general terms: Agar diffusion results depend on both activity and mobility in agar.

A further series relates to Vibrio anguillarum. The series is described as follows: Antimicrobial activity against Vibrio anguillarum 90-11-287 assessed as reduction in microbial growth after 24 hrs by agar well diffusion assay. It is filed as functional, organism-based. In short, it runs like this: (§1)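 Agar well diffusion on Instant Ocean agar (3% Instant Ocean, 3.33 g/L casamino acids, 4 g/L glucose, 10 g/L agar) seeded with pathogen. Wells 4 mm in diameter, 32-38 mm apart, each got 30 µL of a 100 µg/100 µL MeOH solution. Medium and MeOH wells were controls; the positive control was sterile-filtered supernatant of tropodithietic acid-producing Phaeobacter inhibens DSM17395. Incubated 24 h at 25 °C; inhibition zone diameter measured.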

The test system of the next series is Staphylococcus aureus. The series is described as follows: Antimicrobial activity against Staphylococcus aureus 8325 assessed as reduction in microbial growth after 24 hrs by agar well diffusion assay. The format is functional, organism-based. In short, it runs like this: as §1

pIC50: −log10 of the molar value. Calls of active or inactive are those of the source. No cut-off for these calls is given here.

For the compound `CC[C@@H]1[C@@H](C)O[C@@](O)([C@@H](C)[C@H](O)[C@H](C)[C@H]2OC(=O)/C=C/C=C/[C@H](C)[C@@H]([C@@H](C)[C@@H](O)[C@H](C)[C@@]3(O)C[C@@H](O[C@H]4C[C@H](O)[C@H](O)[C@H](C)O4)[C@H](CC)[C@@H](C)O3)OC(=O)/C=C/C=C/[C@@H]2C)C[C@H]1O[C@H]1C[C@H](O)[C@H](O)[C@H](C)O1`, the mortality at 24 h, 10 ug/ml in series [1] was found to be 78%.
`CCC(C)CCCCCCCCC/C=C\[N+]([O-])=N\[C@@H](C)C(=O)OC` (some centres undefined): the pIC50 in the series with HL-60 (Homo sapiens, HL-60, 48 h, read-out: IC50) was 5.66.
In the case of `COC(=O)[C@H](C)/N=[N+]([O-])/C=C\CCCCCCCCCC(C)C`, the IC50 entry in the series on HL-60 (hl-60) is given as “Nd(Unstable)”. The mortality at 24 h, 10 ug/ml in series [1] is 100%. Further, the result in the series on Candida albicans, in the series with Vibrio anguillarum and with Staphylococcus aureus was inactive.
As for `COC(=O)[C@H](C)/N=[N+]([O-])/C=C/CCCCCCCCCC(C)C`, the result with Vibrio anguillarum and with Staphylococcus aureus was inactive.

Broadly, the mortality is the percentage killed. Broadly, the pIC50 is the IC50 on a negative log10 scale, so that one unit is a factor of ten.
